Here are results for 36 compounds from ChEMBL document CHEMBL1124987, “7-Deaza-2-phenyladenines: structure-activity relationships of potent A1 selective adenosine receptor antagonists” (J Med Chem, 1990).

One assay has as its target Adenosine A2 receptor (Rattus norvegicus, UniProt P29276+P30543). In words: Binding affinity against Adenosine A2 receptor from rat striatal membrane using [3H]NECA as radioligand.
A further assay deals with T1, Adenosine receptor A1 (Rattus norvegicus, UniProt P25099).
T1 sequence (P25099 whole entry): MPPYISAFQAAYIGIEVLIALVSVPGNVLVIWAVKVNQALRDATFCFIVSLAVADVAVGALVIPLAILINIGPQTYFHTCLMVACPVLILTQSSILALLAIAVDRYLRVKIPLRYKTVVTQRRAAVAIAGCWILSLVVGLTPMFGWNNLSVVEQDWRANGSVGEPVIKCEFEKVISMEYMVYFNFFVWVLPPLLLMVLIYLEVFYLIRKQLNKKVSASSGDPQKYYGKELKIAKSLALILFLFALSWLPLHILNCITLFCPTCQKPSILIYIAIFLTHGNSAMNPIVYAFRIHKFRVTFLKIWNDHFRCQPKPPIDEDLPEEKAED
In words: Binding affinity against Adenosine A1 receptor from rat brain membrane using [3H]R-PIA as radioligand. Summed up: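 Rat cerebral cortical membranes; displacement of [3H]-(R)-PIA (Kd 1 nM) by a range of test concentrations. Nonspecific binding defined with 5 mM theophylline. Triplicate determinations in three separate experiments. IC50 converted to Ki via Cheng-Prusoff.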

Assay [1] has as its target T2, Adenosine receptor A1 (Rattus norvegicus) (UniProt P25099).
T2 sequence (whole entry): T1 sequence (P25099 whole entry)
Kind of assay: Reversal of adenylate cyclase inhibition via Adenosine A1 receptor by R-PIA in rat fat cells. Type of assay: functional, cell-based. Summed up:
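Rat fat cell membranes; adenylate cyclase inhibited by R-PIA through A1 receptors, and antagonist reversal measured. K_B calculated with the Schild equation from the ratio of R-PIA IC50 values with and without antagonist.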

The target in assay [2] is T3, Adenosine A2 receptor (Rattus norvegicus) (UniProt P29276+P30543). In words: Inhibition of adenylate cyclase activity via A2 receptors by NECA in rat PC12 cells; c = Noncompetitive inhibition. Type of assay: functional, cell-based. To be noted: PC-12. The essentials:
(§1)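 Membranes from rat pheochromocytoma PC12 cells; adenylate cyclase activated via A2 receptors by NECA, measured with a range of antagonist concentrations. K_B from the Schild equation using the ratio of NECA EC50 values with and without antagonist. Means ± SEM of three separate experiments in triplicate.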

Assay [3] addresses T3, Adenosine A2 receptor (Rattus norvegicus). In words: Inhibition of adenylate cyclase stimulation via Adenosine A2 receptor by NECA in rat striatal membrane; b= No effect. Type of assay: functional. The essentials:
(§2)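 Rat striatal membranes; adenylate cyclase stimulated by NECA through A2 receptors, with antagonist present or absent. K_B derived by Schild equation from the NECA EC50 ratio with versus without antagonist.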

For assay [4] the target is unchanged. Kind of assay: Inhibition of adenylate cyclase stimulation via Adenosine A2 receptor by NECA in rat pheochromocytoma PC12 cells. In kind it is functional, cell-based. To be noted: PC-12. Summed up:
as §1

For assay [5] the target is unchanged. Kind of assay: Inhibition of adenylate cyclase stimulation via Adenosine A2 receptor by NECA in rat striatal membrane. Type of assay: functional, cell membranes. To be noted: Striatum. Summed up: as §2

Activity calls are given as the source filed them. No cut-off for these calls is given here.

One may read the Ki as the equilibrium dissociation constant of an inhibitor or competing ligand from its target. Take `CS(=O)(=O)c1nc(S(C)(=O)=O)c2c3c(n(-c4ccccc4)c2n1)CCCC3`: the Ki at Adenosine A2 receptor is 157 µM; at Adenosine receptor A1, 16.9 µM.
Turning to `Cc1c(C)n(-c2ccccc2)c2nc(-c3ccc(Cl)cc3)nc(N)c12`, the results for the Kb in assay [1] and in assay [2] were 0.057 µM and “Non-competitive inhibition”, respectively. Further, the Ki at Adenosine A2 receptor was more than 250 µM; on Adenosine receptor A1 it was 0.122 µM. Also, in assay [3], the Kb result was “inactive”.
Turning to `Cc1c(C)n([C@@H](C)c2ccccc2)c2nc(-c3ccccc3)nc(N)c12`, the Ki amounted to 80.8 µM on Adenosine A2 receptor and 0.165 µM on Adenosine receptor A1.
`c1ccc(-n2c3ccccc3c3c(NC4CCCCC4)ncnc32)cc1`: the Ki was found to be 133 µM at Adenosine A2 receptor and 1.96 µM at Adenosine receptor A1.
For `Cc1c(C)n([C@H]2C[C@H](O)[C@@H](CO)O2)c2ncnc(N)c12` the same measures were more than 250 µM and more than 250 µM.
For `NNc1ncnc2c1c1ccccc1n2-c1ccccc1` the same measures were 7.71 µM and 8.42 µM.
As to `C=CCn1c(C)c(C)c2c(N)ncnc21`, the Ki was 83 µM on Adenosine A2 receptor and 49 µM on Adenosine receptor A1. The compound further had a Kb in assay [4] of 40 µM.
On to `Nc1ncnc2c1ccn2-c1ccccc1`, for which the Kb came to 4.6 µM in assay [1] and 17 µM in assay [4]. Further, the Ki at Adenosine A2 receptor is 25 µM; at Adenosine receptor A1, 3.1 µM.
With `Nc1ncnc2c1c1c(n2-c2ccccc2)CCCC1`, the Kb in assay [5] worked out at 31.6 µM; in assay [4] it was 7.5 µM. Further, the Ki on Adenosine A2 receptor was found to be 10.9 µM; at Adenosine receptor A1, 3.24 µM.
`O=c1[nH]cnc2c1c1c(n2-c2ccccc2)CCCC1` displayed a Ki on Adenosine receptor A1 of 2.07 µM.
Regarding `Cc1[nH]c2nc(-c3ccccc3Cl)nc(N)c2c1C`, the Ki on Adenosine A2 receptor amounted to 85.6 µM; on Adenosine receptor A1, 5.17 µM.
`Nc1ncnc2c1c(C(=O)O)c(C(=O)O)n2-c1ccccc1` came in with an inhibitory constant (Ki) on Adenosine receptor A1 of 67 µM.
As for `Cc1[nH]c2nc(-c3ccc(Cl)cc3)nc(N)c2c1C`, the values for the inhibition constant (Ki) on Adenosine A2 receptor and at Adenosine receptor A1 were 35.6 µM and 1.24 µM, respectively.
The like results for `Cc1[nH]c2ncnc(N)c2c1C` were, in that order, 208 µM and 55 µM.
For `Cc1c(C)n(-c2ccccc2)c2nc(-c3ccccc3Cl)nc(N)c12` the same measures were 40.7 µM and 0.99 µM.
With `Cc1c(C)n(-c2ccccc2)c2ncnc(N)c12`, the Kb stood at 22 µM in assay [1] and 62 µM in assay [4]. For the same compound, the inhibitory constant (Ki) on Adenosine A2 receptor was determined as 123 µM; on Adenosine receptor A1, 18 µM.
For the compound `Cc1c(C)n([C@H](C)c2ccccc2)c2nc(-c3ccccc3)nc(N)c12`, the values for the Kb in assay [1] and in assay [4] were 0.0038 µM and 3.06 µM, respectively. Also, the Ki stood at 3.71 µM at Adenosine A2 receptor and 0.0047 µM at Adenosine receptor A1.
For the compound `CCCCCCn1c(C)c(C)c2c(N)ncnc21`, the Ki at Adenosine A2 receptor worked out at 263 µM; on Adenosine receptor A1 it was 60 µM. In assay [4], the Kb came to 42 µM.
Take `Cc1c(C)n(C(C)c2ccccc2)c2nc(-c3ccccc3Cl)nc(N)c12` (centres undefined): the Ki at Adenosine A2 receptor worked out at 28.1 µM; at Adenosine receptor A1, 0.052 µM.
For `O=c1[nH]cnc2c1c1ccccc1n2-c1ccccc1`, the Ki on Adenosine receptor A1 amounted to 0.88 µM.
`CSc1nc(SC)c2c3c(n(-c4ccccc4)c2n1)CCCC3`: the Ki on Adenosine A2 receptor was more than 250 µM; at Adenosine receptor A1 it was 97.8 µM.
For `Cc1c(C)n(-c2ccccc2)c2nc(-c3ccccc3)nc(N)c12` the same measures were 0.024 µM and 0.036 µM.
For the compound `Sc1nc(S)c2c3c(n(-c4ccccc4)c2n1)CCCC3`, the values for the Ki at Adenosine A2 receptor and at Adenosine receptor A1 were more than 250 µM and 84.8 µM, respectively.
The like results for `Cc1c(C)n(C(C)c2ccccc2)c2nc(-c3cccc(Cl)c3)nc(N)c12` (centres undefined) were, in that order, 59.9 µM and 0.028 µM.
As to `COc1cccc(-n2c(C)c(C)c3c(N)ncnc32)c1OC`, the Ki at Adenosine receptor A1 turned out to be 54.3 µM.
As to `Cc1nc(N)c2c(C)c(C)[nH]c2n1`, the Ki was more than 250 µM on Adenosine A2 receptor and 88 µM at Adenosine receptor A1.
As to `Clc1ncnc2c1c1ccccc1n2-c1ccccc1`, the Ki at Adenosine A2 receptor turned out to be 4.06 µM; on Adenosine receptor A1, 2.42 µM.
`Oc1ncnc2c1c1ccccc1n2-c1ccccc1`: the Kb was 1.4 µM in assay [1] and 0.22 µM in assay [4]. The Ki on Adenosine A2 receptor was 1.44 µM.
Regarding `Nc1ncnc2c1c(C=O)c(C=O)n2-c1ccccc1`, the Ki on Adenosine A2 receptor amounted to 76.3 µM; on Adenosine receptor A1, 50.1 µM.
The like results for `Cc1c(C)n(Cc2ccc(Br)cc2)c2ncnc(N)c12` were, in that order, 154.9 µM and more than 100 µM.
The like results for `Cc1nc(N)c2c(C)c(C)n(-c3ccccc3)c2n1` were, in that order, 203 µM and 30.4 µM.
In the case of `Nc1ncnc2c1c1ccccc1n2-c1ccccc1`, the Kb worked out at 3.3 µM in assay [1], 14 µM in assay [5] and 1.73 µM in assay [4]. For the same compound, the inhibition constant Ki on Adenosine A2 receptor came out at 5.98 µM; on Adenosine receptor A1, 1.95 µM.
Turning to `Cc1[nH]c2nc(-c3ccccc3)nc(N)c2c1C`, the Kb in assay [1] came out at 0.8 µM; in assay [4], 5.5 µM. For the same compound, the values for the inhibition constant (Ki) on Adenosine A2 receptor and on Adenosine receptor A1 were 21.3 µM and 1.49 µM, respectively.
`Cc1[nH]c2ncnc(O)c2c1C`: the values for the Ki on Adenosine A2 receptor and at Adenosine receptor A1 were 176 µM and 58 µM, respectively. Moreover, the Kb in assay [4] was 33 µM.
As for `Cc1[nH]c2nc(-c3cccc(Cl)c3)nc(N)c2c1C`, the inhibition constant Ki at Adenosine A2 receptor turned out to be 20.8 µM; on Adenosine receptor A1 it was 0.73 µM.
For the compound `Oc1ncnc2c1c1c(n2-c2ccccc2)CCCC1`, the Kb came to 1.76 µM in assay [5] and 0.87 µM in assay [4]. For the same compound, the Ki on Adenosine A2 receptor was 1.35 µM.
